# pEC50, pIC50: −log10 of the molar value.
# Legend:
# Leucine--tRNA ligase = molecular target: T1, Leucine--tRNA ligase (Mycobacterium tuberculosis (strain ATCC 25618 / H37Rv), UniProt P9WFV1); experiment: Inhibition of Mycobacterium tuberculosis H37Rv N-terminal 6His-tagged LeuRS expressed in Escherichia coli BL21(DE3) assessed as L-[14C]leucine incorporation in to Escherichia coli tRNA after 20 mins by liquid scintillation counting analysis
# T1 sequence (P9WFV1 whole entry): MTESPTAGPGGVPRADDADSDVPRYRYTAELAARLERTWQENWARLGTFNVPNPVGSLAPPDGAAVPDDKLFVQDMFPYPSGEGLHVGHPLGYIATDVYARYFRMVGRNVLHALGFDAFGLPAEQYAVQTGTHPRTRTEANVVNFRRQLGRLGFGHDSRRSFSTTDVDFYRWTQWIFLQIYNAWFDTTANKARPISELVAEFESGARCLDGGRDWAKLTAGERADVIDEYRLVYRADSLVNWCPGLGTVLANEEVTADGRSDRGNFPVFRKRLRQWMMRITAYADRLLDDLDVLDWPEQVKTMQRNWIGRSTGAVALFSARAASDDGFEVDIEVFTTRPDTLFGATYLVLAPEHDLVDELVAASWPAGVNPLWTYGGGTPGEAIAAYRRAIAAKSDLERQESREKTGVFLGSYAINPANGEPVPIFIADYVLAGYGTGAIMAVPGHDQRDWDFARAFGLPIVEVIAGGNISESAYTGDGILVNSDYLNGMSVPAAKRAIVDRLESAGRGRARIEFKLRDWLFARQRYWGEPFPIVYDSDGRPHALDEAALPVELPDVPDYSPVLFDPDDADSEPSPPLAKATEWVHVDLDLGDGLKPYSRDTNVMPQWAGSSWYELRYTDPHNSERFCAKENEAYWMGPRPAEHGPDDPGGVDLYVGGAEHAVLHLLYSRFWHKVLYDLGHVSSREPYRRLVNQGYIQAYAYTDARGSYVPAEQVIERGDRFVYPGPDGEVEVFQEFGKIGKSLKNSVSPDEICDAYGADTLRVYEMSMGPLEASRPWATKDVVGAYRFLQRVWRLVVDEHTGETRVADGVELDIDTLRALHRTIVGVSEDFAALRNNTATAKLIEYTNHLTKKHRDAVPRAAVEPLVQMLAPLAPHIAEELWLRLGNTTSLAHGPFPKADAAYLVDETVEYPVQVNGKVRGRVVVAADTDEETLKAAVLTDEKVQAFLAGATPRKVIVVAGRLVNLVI
# Method in brief: (§1)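 N-terminal His6-tagged LeuRS expressed in E. coli BL21(DE3), codon-optimized. 50 mM HEPES-KOH pH 8.0, 30 mM MgCl2, 30 mM KCl, 13 μM L-[14C]leucine, 15 μM tRNA (E. coli total; brewer's yeast for human cytoplasmic enzyme), 0.02% BSA, 1 mM DTT, 30 °C. Inhibitor preincubated 20 min, started with 4 mM ATP, TCA-quenched after 7 min, filtered, scintillation counted; four-parameter logistic IC50.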
# [1] = test system: Mycobacterium tuberculosis; experiment: Antimicrobial activity against Mycobacterium tuberculosis H37Rv; type: functional
# [2] = molecular target: T2, Leucine--tRNA ligase, cytoplasmic (Homo sapiens, UniProt Q9P2J5); experiment: Inhibition of human N-terminal 6His-tagged cytoplasmic LeuRS expressed in Escherichia coli BL21(DE3) assessed as […] after 20 mins by liquid scintillation counting analysis
# T2 sequence (Q9P2J5 whole entry): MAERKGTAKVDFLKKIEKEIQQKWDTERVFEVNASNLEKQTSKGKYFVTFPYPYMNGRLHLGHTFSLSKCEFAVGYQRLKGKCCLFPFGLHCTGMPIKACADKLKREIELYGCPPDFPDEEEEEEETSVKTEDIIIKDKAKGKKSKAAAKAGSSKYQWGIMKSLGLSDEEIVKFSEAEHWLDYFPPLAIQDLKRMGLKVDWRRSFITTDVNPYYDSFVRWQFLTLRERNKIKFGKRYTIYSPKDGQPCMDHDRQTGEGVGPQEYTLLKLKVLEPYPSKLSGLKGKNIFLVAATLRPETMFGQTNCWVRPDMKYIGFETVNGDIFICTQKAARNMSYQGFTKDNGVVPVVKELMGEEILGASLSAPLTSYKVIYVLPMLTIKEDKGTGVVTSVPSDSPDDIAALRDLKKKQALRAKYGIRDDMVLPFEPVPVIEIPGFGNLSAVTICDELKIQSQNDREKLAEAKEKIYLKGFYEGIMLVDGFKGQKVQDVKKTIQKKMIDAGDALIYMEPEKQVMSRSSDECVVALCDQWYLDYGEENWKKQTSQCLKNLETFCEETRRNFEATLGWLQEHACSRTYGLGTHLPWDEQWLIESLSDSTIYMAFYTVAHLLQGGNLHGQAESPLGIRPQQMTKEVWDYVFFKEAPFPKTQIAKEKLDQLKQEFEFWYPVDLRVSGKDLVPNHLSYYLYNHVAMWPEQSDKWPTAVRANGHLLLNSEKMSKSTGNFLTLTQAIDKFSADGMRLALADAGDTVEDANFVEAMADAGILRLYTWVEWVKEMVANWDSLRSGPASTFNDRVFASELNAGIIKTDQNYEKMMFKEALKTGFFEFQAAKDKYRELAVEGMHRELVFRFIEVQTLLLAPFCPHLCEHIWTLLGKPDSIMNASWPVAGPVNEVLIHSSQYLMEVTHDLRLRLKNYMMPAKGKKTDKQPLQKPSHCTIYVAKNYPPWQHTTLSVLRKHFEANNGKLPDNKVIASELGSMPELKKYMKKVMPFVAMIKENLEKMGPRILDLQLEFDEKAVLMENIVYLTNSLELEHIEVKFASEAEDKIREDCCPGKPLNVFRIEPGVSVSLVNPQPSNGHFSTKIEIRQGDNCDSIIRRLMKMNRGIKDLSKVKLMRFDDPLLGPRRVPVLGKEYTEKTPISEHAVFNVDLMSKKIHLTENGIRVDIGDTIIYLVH
# cytoplasmic LeuRS = experiment: Selectivity index, ratio of EC50 for inhibition of cytoplasmic LeuRS in HepG2 cells assessed as reduction in protein synthesis to MIC for Mycobacterium tuberculosis H37Rv; type: toxicity, cell-based; details: human, read-out: Selectivity Index
# Method in brief: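 Ratio of HepG2 protein-synthesis EC50 to MIC against M. tuberculosis H37Rv.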
# [3] = molecular target: T2, Leucine--tRNA ligase, cytoplasmic; experiment: Inhibition of cytoplasmic LeuRS in human HepG2 cells assessed as reduction in protein synthesis preincubated for 48 hrs followed by L-[14C]leucine addition measured after 3 hrs by liquid scintillation counting analysis; type: cell-based
# Method in brief: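 HepG2 cells in DMEM/10% FCS, 3000 cells/well, exposed to compound dilutions (0.5% DMSO final) for 48 h at 37 °C. Medium then replaced with fresh medium containing 0.5 μCi L-[14C]leucine and the same compound levels for 3 h. Cells trypsinised, precipitated in ice-cold 20% TCA, filtered, washed, scintillation counted; curve-fit EC50; mean of at least duplicates.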
# HepG2 = experiment: Cytotoxicity against human HepG2 cells assessed as reduction in cell viability after 48 hrs by CellTiter-Glo assay; type: cell-based; details: HepG2, 48 h
# Method in brief: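 HepG2 cells seeded at 10 000/well in EMEM with 5% FCS and 2 mM glutamine. After 24 h, ten 1:2 serial compound dilutions (0.5% DMSO final) added in duplicate for 48 h. Read-out by CellTiter-Glo luminescence per table footnote; the method text also describes resazurin fluorescence (ex 515/em 590 nm). Sigmoidal variable-slope fit.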
# [4] = molecular target: T3, Leucine--tRNA ligase, mitochondrial (Homo sapiens, UniProt Q15031); experiment: Inhibition of human N-terminal 6His-tagged mitochondrial LeuRS expressed in Escherichia coli BL21(DE3) assessed as L-[14C]leucine incorporation in to Escherichia coli tRNA after 20 mins by liquid scintillation counting analysis; method in brief: as §1
# T3 sequence (Q15031 whole entry): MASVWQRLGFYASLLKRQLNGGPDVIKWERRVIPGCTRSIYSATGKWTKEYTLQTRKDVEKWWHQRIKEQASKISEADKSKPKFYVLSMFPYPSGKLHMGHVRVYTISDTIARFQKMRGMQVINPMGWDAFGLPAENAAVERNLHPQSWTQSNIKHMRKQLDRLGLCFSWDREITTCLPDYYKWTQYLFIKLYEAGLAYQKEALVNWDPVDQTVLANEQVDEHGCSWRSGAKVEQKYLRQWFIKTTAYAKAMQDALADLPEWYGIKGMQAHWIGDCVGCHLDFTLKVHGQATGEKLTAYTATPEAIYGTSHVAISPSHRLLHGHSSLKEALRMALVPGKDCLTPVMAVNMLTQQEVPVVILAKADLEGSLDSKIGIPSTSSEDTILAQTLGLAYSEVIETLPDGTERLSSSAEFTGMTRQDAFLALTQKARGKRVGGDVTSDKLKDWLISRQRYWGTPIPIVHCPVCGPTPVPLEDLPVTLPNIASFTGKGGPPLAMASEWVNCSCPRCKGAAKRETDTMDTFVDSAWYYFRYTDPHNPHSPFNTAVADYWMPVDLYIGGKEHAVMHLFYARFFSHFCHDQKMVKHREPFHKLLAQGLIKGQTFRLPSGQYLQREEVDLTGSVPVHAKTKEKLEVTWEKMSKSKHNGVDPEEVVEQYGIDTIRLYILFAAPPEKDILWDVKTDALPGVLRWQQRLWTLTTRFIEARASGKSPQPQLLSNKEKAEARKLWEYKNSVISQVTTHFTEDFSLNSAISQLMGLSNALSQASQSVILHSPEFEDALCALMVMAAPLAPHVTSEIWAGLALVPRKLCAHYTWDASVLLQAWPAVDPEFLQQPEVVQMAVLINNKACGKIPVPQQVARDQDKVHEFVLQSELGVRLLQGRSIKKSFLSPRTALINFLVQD
SMILES,pIC50 (Leucine--tRNA ligase),MIC [1],other results
NCC1OB(O)c2c3c(cc(Br)c21)OCCO3 (racemic),7.04,0.5 µM,–
NCC1OB(O)c2c(OCCc3ccccc3)ccc(Cl)c21 (racemic),6.14,5 µM,–
CCCCOc1ccc(Br)c2c1B(O)O[C@@H]2CN,6.70,0.45 µM,–
NC[C@H]1OB(O)c2c(OCCCO)ccc(Br)c21,6.80,0.3 µM,–
NCC1OB(O)c2c(Oc3ccc(Br)cc3)ccc(Br)c21 (racemic),6.16,> 5 µM,–
NCC1OB(O)c2c(OCCc3ccccc3)ccc(Br)c21 (racemic),6.33,> 5 µM,–
CCCOc1ccc(Br)c2c1B(O)O[C@@H]2CN,6.62,0.38 µM,–
NC[C@H]1OB(O)c2c3c(cc(Br)c21)OCCO3,6.92,0.03 µM,pIC50 [2]: 3.93; selectivity ratio (cytoplasmic LeuRS): 1320; pEC50 [3]: 4.40; pEC50 (HepG2): 4.36
NCC1OB(O)c2c3c(cc(Cl)c21)OCCO3 (racemic),6.89,0.31 µM,–
NCC1OB(O)c2cc(OCCCO)cc(Br)c21 (racemic),6.43,> 5 µM,–
CCOc1cc(Cl)c2c(c1)B(O)OC2CN (racemic),6.20,> 5 µM,–
CCCOc1ccc(Cl)c2c1B(O)O[C@@H]2CN,6.51,0.16 µM,–
NCC1OB(O)c2c(OCCO)ccc(Br)c21 (racemic),6.82,0.16 µM,–
CCCCOc1ccc(Cl)c2c1B(O)O[C@@H]2CN,6.57,0.6 µM,–
COc1ccc(Cl)c2c1B(O)O[C@@H]2CN,6.82,0.1 µM,pIC50 [2]: 3.59; selectivity ratio (cytoplasmic LeuRS): 1050; pIC50 [4]: < 3.52; pEC50 [3]: 3.98; pEC50 (HepG2): 3.49
CCOc1ccc(Cl)c2c1B(O)O[C@@H]2CN,7.25,0.1 µM,selectivity ratio (cytoplasmic LeuRS): 196; pIC50 [4]: < 3.52; pEC50 [3]: 4.71; pEC50 (HepG2): 4.18
NCC1OB(O)c2cc(OCCCO)cc(Cl)c21 (racemic),6.36,> 5 µM,–
NC[C@@H]1OB(O)c2c(OCCO)ccc(Cl)c21,5.00,5 µM,–
NC[C@H]1OB(O)c2c(OCCO)ccc(Br)c21,6.92,0.08 µM,pIC50 [2]: 3.93; selectivity ratio (cytoplasmic LeuRS): 1450; pIC50 [4]: < 3.52; pEC50 [3]: 3.94; pEC50 (HepG2): 3.53
NC[C@@H]1OB(O)c2c3c(cc(Cl)c21)OCCO3,4.90,80 µM,–

SMILES,pIC50 (Leucine--tRNA ligase),MIC [1],other results
CCOc1ccc(F)c2c1B(O)O[C@@H]2CN,–,0.2 µM,–
NCC1OB(O)c2c(OCC(F)F)ccc(Br)c21 (racemic),6.62,0.31 µM,–
NCC1OB(O)c2c(OCCO)ccc(Cl)c21 (racemic),6.62,0.63 µM,–
CCCOc1cc(Br)c2c(c1)B(O)OC2CN (racemic),6.43,0.6 µM,–
NCC1OB(O)c2c(OCCF)ccc(Br)c21 (racemic),6.59,0.2 µM,–
NC[C@H]1OB(O)c2c(OCCCO)ccc(Cl)c21,6.33,0.14 µM,–
CCOc1cc(Br)c2c(c1)B(O)OC2CN (racemic),6.59,3.75 µM,–
NCC1OB(O)c2c(OCC(F)F)ccc(Cl)c21 (racemic),6.54,0.3 µM,–
NCC1OB(O)c2c3c(cc(Cl)c21)OCO3 (racemic),6.60,> 5 µM,–
NCC1OB(O)c2c(OCc3ccccc3)ccc(Cl)c21 (racemic),6.49,5 µM,–
NCC1OB(O)c2c(OCCF)ccc(Cl)c21 (racemic),7.12,0.2 µM,–
NC[C@@H]1OB(O)c2c3c(cc(Br)c21)OCCO3,5.38,40 µM,–
NCC1OB(O)c2cc(OCCO)cc(Cl)c21 (racemic),5.95,> 5 µM,–
NCC1OB(O)c2cc(OCCO)cc(Br)c21 (racemic),6.05,> 5 µM,–
NC[C@@H]1OB(O)c2c(OCCO)ccc(Br)c21,4.85,10 µM,–
CCCOc1cc(Cl)c2c(c1)B(O)OC2CN (racemic),6.60,1.3 µM,–
CCOc1cccc2c1B(O)O[C@@H]2CN,–,0.6 µM,–
NCC1OB(O)c2c3c(cc(Br)c21)OCO3 (racemic),6.21,> 5 µM,–
NCC1OB(O)c2c(OCc3ccccc3)ccc(Br)c21 (racemic),6.36,5 µM,–
NCC1OB(O)c2c(Oc3ccccc3)ccc(Cl)c21 (racemic),6.47,5 µM,–

# From ChEMBL document CHEMBL4017537, “Discovery of a Potent and Specific M. tuberculosis Leucyl-tRNA Synthetase Inhibitor: (S)-3-(Aminomethyl)-4-chloro-7-(2-hydroxyethoxy)benzo[c][1,2]oxaborol-1(3H)-ol (GSK656)” (J Med Chem, 2017)
